Experimental data reported in paper PMC12646499 (Journal of Chemical Information and Modeling, 2025).
Blank lines part the entries; values can stand above or below the molecule they belong to.

What was measured:
PD-L1 = conditions: ligand in PDB 5N2F; cited from earlier work
[1] = tested in clinical trials but discontinued; cited from earlier work
PD-1–PD-L1 interaction = PD-1–PD-L1 interaction (Homo sapiens, UniProt Q9NZQ7); test: PD-1–PD-L1 TR-FRET assay; assay type: binding
Summary of the method: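 Test compound (from 5 mM DMSO stock, diluted in PBS) was preincubated 10 min with biotin-PD-L1 (added at 11 μg/mL) at room temperature in the dark. Eu-PD-1 (0.8 μg/mL) plus acceptor dye was then added for 1.5 h. Single doses were 5 and 25 μM final; dose-response used a 5:1 serial dilution. The 665/620 nm ratio (excitation 337 nm) was normalised to controls with and without PD-L1, in triplicate. IC50 came from nonlinear regression.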

human PD-L1 = conditions: binds human PD-L1; previously published; cited from earlier work
[2] = system: LS 180 colorectal adenocarcinoma cells bearing the K-Ras G12D mutation; test: MTT cell toxicity assay in LS 180 cells; assay type: cell-based; conditions: 48 h
Summary of the method: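 LS 180 cells were grown in DMEM with 10% FBS at 37 °C and 5% CO2, then seeded at 5000 cells/well in DMEM with 5% FBS and left to attach for 24 h. Test compound was added at 10, 4, 1.6 or 0.64 μM final, with 0.2% DMSO, in sextuplicate, for 48 h. MTT (0.35 mg/mL final) was added for 4 h, then DMF/SDS/HCl/acetic acid stop solution overnight at room temperature. A570 was read as % survival versus no compound.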

Sequence of PD-1–PD-L1 interaction (Q9NZQ7 19-238 limits assumed): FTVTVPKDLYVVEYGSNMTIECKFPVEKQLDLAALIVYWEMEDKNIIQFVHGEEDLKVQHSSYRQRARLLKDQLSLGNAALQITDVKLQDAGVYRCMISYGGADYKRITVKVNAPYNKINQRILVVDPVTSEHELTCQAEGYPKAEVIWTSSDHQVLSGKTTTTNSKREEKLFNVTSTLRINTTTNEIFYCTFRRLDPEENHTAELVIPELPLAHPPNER

Compound: Cc1c(COc2cc(F)c(CNC[C@@H](O)CC(=O)O)cc2F)cccc1-c1ccc2c(c1)OCCO2 [BMS-200]
IC50 (PD-L1): 3.1 nM

IC50 (PD-1–PD-L1 interaction): 5.6 nM
activity at 5 μM (in words) (PD-1–PD-L1 interaction; 5 μM): complete loss of activity
Compound: Cc1c(Nc2nccc3cc(CN4CC[C@@H](O)C4)cnc23)cccc1-c1cccc(-c2nc3cc(CN4CC[C@@H](C(=O)O)C4)cc(C#N)c3o2)c1C [INCB086550]
toxicity in clinical trials (in words) [1]: high toxicity
IC50 (human PD-L1): 3.1 nM

Compound: C#Cc1c(F)ccc2cc(O)cc(-c3ncc4c(N5CC6CCC(C5)N6)nc(OC[C@@]56CCCN5C[C@H](F)C6)nc4c3F)c12 [MRTX1133]
GI50 [2]: submicromolar
